In the library only some 2% were active in any assay of this set; here they are far more common.
LEDGF integ inh: blockers of LEDGF/p75-dependent integrase strand transfer – biochemical, TR-FRET, high throughput, primary screen. inhibition, % at 3.7 µM. TR-FRET IN-LEDGF/p75 DNA integration, Eu/Cy5. 0.64% of 370,000 active;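 active means inhibition above the screen-wide mean plus 3 SD, cut at about 13% in these data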;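 further: signal is the Cy5 over europium emission ratio at 671 and 618 nm; 0% = plate median of compound wells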
ASAP1 GAP inh: inhibitors of human ASAP1 ArfGAP activity, primary screen, biochemical, fluorescence polarization | ASAP1-stimulated ARF1 GTP hydrolysis, GDP FP detection | Arf-GAP with SH3 domain, ANK repeat and PH domain-containing protein 1 (Homo sapiens), … | inhibition, % at 16.5 µM | 0.19% of 360,000 active | AID 624377, 2012; in the data active means inhibition above about 25%;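 further: 0% = vehicle with enzyme and substrate and 100% = no enzyme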
TCR-CD3 inh: inhibitors of human TCR-CD3 interaction, primary screen, biochemical, fluorescence, TAMRA-labeled TCR probe | T-cell receptor (TCR) | inhibition, % at 9.4 µM | 0.37% of 360,000 active; in the data active means inhibition above about 19%;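 further: recombinant mutant TCR 2C K166C tagged with TAMRA read by polarization; 0% = receptor in buffer alone and 100% = receptor with positive control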
UHRF1 MBD2 ctr: UHRF1 methylated DNA binding inhibitors, primary screen, counter-screen for MBD2 inhibitor project, biochemical, TR-FRET, human UHRF1, single concentration | E3 ubiquitin-protein ligase UHRF1 (Homo sapiens), Q96T88 | UHRF1 binding to methylated oligo | inhibition, % at 4.4 µM | 0.75% of 370,000 active | AID 687016, 2013;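 further: UHRF1 SRA domain binding a hemimethylated CpG hairpin DNA probe; 0% = median of test compound wells and 100% = reference inhibitor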
ARFGAP1 inh: inhibitors of rat ARFGAP1 GAP activity, primary screen, biochemical, fluorescence polarization, GDP tracer; Arfgap1-stimulated ARF1 GTP hydrolysis, GDP FP detection; 0.26% of 360,000 active; AID 651572, 2012; inhibition, % at 16.5 µM; ADP-ribosylation factor GTPase-activating protein 1 (Rattus norvegicus), Q62848;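 active means inhibition above a per-plate limit, mean inhibition of low control wells plus 3 SD, cut at about 25% in these data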;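 further: 0% = DMSO wells with enzyme and 100% = wells lacking Arfgap1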
Target sequence (Q62848 1-136 limits assumed): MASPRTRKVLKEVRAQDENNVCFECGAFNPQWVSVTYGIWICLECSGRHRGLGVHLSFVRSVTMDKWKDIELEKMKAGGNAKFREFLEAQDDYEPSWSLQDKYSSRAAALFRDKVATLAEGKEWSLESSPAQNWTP
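material = rat Arfgap1 catalytic domain, aa 1-136 | also added = human ARF1(Δ1-17)-GTP substrate | compound dosing = one concentration, 16.5 µM, DMSO 1.26% | times = GTP hydrolysis reaction 2 h at 25 °C | measured by = FP, GDP Alexa 633 tracer displaced from anti-GDP antibody, 620/688 nm | evaluation = percent inhibition of Arfgap1-stimulated GTP hydrolysis | replication = single well per compound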
MBD2 inh: inhibitors of MBD2 binding to methylated DNA, primary screen, biochemical, TR-FRET, DNA-binding domain, human | Methyl-CpG-binding domain protein 2 (Homo sapiens), Q9UBB5 | MBD2 binding to methylated oligonucleotide | inhibition, % at 4.4 µM | 0.31% of 370,000 active | AID 686964, 2013; in the data active means inhibition above about 13%
UHRF1 ctr MBD2: UHRF1 methylated DNA binding inhibitors, counter-screen for MBD2 inhibitor project, biochemical, TR-FRET, human UHRF1. shares compounds with MBD2 inh. UHRF1 binding to methylated oligonucleotide. inhibition, % at 4.4 µM. 25% of 1,000 active;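 further: UHRF1 SRA domain binding a labeled hemimethylated CpG hairpin DNA; 0% = vehicle only and 100% = reference inhibitor with vehicle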
MBD2 DBD conf: inhibitors of MBD2 binding to methylated DNA, confirmation, biochemical, TR-FRET, DNA-binding domain, human | shares compounds with MBD2 inh | TR-FRET MBD2-DBD binding to methylated oligonucleotide | inhibition, % at 4.4 µM | 26% of 1,000 active; in the data active means inhibition above about 14%
IN multimer act: HIV-1 IN multimer formation enhancers, counter-screen for LEDGF/p75 integration inhibitor project, biochemical, TR-FRET. shares compounds with LEDGF integ inh. TR-FRET HIV-1 integrase multimerization. activation, % at 7.7 µM. 17% of 2,000 active. AID 1053131, 2014; in the data active means activation above about 8.9%
TRFRET interf: TR-FRET optical interference artefacts, confirmation, artefact control for LEDGF/p75-dependent integration inhibitor project, biochemical, HIV-1 IN multimerization; 2,000 tested, under 10 active; inhibition, % at 7.7 µM; shares compounds with LEDGF integ inh; TR-FRET optical interference counterscreen;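 active means inhibition above the mean over all tested compounds plus 3 SD, which no compound reached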;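 further: 0% = integrase with antibodies and DMSO and 100% = antibodies without integrase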
IN-LEDGF confirm: inhibitors of HIV-1 IN-LEDGF/p75 DNA integration, confirmation, biochemical, TR-FRET; shares compounds with LEDGF integ inh; TR-FRET LEDGF/p75-dependent HIV-1 integration; inhibition, % at 3.7 µM; 36% of 2,000 active; in the data active means inhibition above about 14%
Starred values were filed as active, the others as inactive; · = not tested or not shown. Unless noted, no stated cut-off is given here; in the data, active means inhibition above about 21%; inactive means the rest.

SMILES	LEDGF integ inh	ASAP1 GAP inh	TCR-CD3 inh	UHRF1 MBD2 ctr	ARFGAP1 inh	MBD2 inh	UHRF1 ctr MBD2	MBD2 DBD conf	IN multimer act	TRFRET interf	IN-LEDGF confirm
C=CCSC1=N/C(=C\C=C\c2ccco2)C(=O)S1	62.3*	6.1	16.1	74.6*	-4.2	42.7*	39.8*	16.7*	8.5	-43.0	74.5*
CC(C)[C@H](NC(=O)CC1CCCC1)C(=O)N1CCC[C@H]1C(=O)NCCc1ccccc1Cl	4.8	4.3	5.7	-2.6	-3.0	-4.9	·	·	·	·	·
COc1ccc2[nH]c3c(=O)n4c(nc3c2c1)SCCC4	-2.6	-5.1	-1.4	-0.3	0.8	-6.6	·	·	·	·	·
COc1cc(Br)c(C(=O)c2nccc3cc(OC)c(OC)cc23)cc1OC	15.4*	16.3	-0.8	24.9*	7.5	14.0*	36.5*	26.3*	2.7	-9.7	74.6*
CCN1CCN(C(CNS(=O)(=O)c2ccccc2)c2ccccc2)CC1 (stereo not given)	5.8	-5.8	11.9	0.0	-0.1	1.6	·	·	·	·	·
O=c1[nH]c2cc(Br)c(Br)nc2[nH]1	-0.2	·	·	-1.1	·	0.9	·	·	·	·	·
O=C1CCCC(O)=C1N=Nc1ccc(C(=O)O)cc1	22.1*	6.1	18.2	54.2*	-8.6	14.8*	55.6*	18.6*	37.5*	-188.5	32.4*
O=c1[nH][nH]c2c1[C@@H](c1ccc(F)cc1)O[C@H](CCOCc1ccccc1)C2	-5.0	6.3	1.5	-9.2	-27.2	-5.6	·	·	·	·	·
CN(C)c1ccc2cc(S(=O)(=O)O)cc(O)c2c1	84.3*	6.7	-3.1	83.3*	-0.1	45.2*	28.5*	6.3	52.2*	-185.9	31.0*
COc1ccc(C(=O)NNC(=S)NC(=O)c2ccc(OC)cc2)cc1	1.3	-2.2	10.6	-4.3	-1.2	-0.6	·	·	·	·	·
CNC(=O)C[C@@H]1C(=O)N(CCc2ccccc2)CC1(C)C	6.1	2.9	-0.6	-0.1	-6.8	-5.6	·	·	·	·	·
O=C(N[C@H](C(=O)N1CCC[C@H]1C(=O)NCCc1ccccc1Cl)C1CCCCC1)c1ccccc1	5.6	-1.9	-2.8	0.5	-9.6	2.5	·	·	·	·	·

Screening results from PubChem.
